{"source": "ChEMBL document CHEMBL1124186", "about": "“Synthesis and evaluation of tylosin-related macrolides modified at the aldehyde function: a new series of orally effective antibiotics” (1988)", "key": {"Rattus norvegicus [1]": {"system": "Rattus norvegicus", "experiment": "Peripheral plasma levels in rats after oral administration of 100 mg/kg dose for 2 hr", "format": "functional, organism-based", "set-up": "dose 100 mg/kg", "outline": "(§1)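 Rats received 100 mg/kg orally and were sampled for peripheral plasma. Concentrations were measured by Micrococcus luteus agar-diffusion microbiological assay in Antibiotic Medium 1, with zone sizes converted using the standard curve for the appropriate compound. Each value is the average of three rats per time point.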"}, "Enterococcus faecium": {"system": "Enterococcus faecium", "experiment": "In vitro antimicrobial activity against Streptococcus faecium X66", "format": "functional, streptococcus fae-cium"}, "Rattus norvegicus [2]": {"system": "Rattus norvegicus", "experiment": "Peripheral plasma levels in rats after oral administration of 100 mg/kg dose for 4 hr", "format": "functional, organism-based", "set-up": "dose 100 mg/kg", "outline": "as §1"}, "Staphylococcus aureus": {"system": "Staphylococcus aureus", "experiment": "In vitro antimicrobial activity against Staphylococcus aureus X1", "format": "functional"}, "Rattus norvegicus [3]": {"system": "Rattus norvegicus", "experiment": "Peripheral plasma levels in rats after oral administration of 100 mg/kg dose for 0.5 hr", "format": "functional, organism-based", "set-up": "dose 100 mg/kg", "outline": "as §1"}, "Streptococcus pyogenes [4]": {"system": "Streptococcus pyogenes", "experiment": "In vivo effective dose against experimental infections in rodent caused by Streptococcus pyogenes C203 when administered sc", "format": "functional"}, "[5]": {"system": "Staphylococcus epidermidis", "experiment": "In vitro antimicrobial activity against Staphylococcus epidermidis EPI1", "format": "functional"}, "Streptococcus pneumoniae": {"system": "Streptococcus pneumoniae", "experiment": "In vitro antimicrobial activity against Streptococcus pneumoniae", "format": "functional"}, "Streptococcus pyogenes [6]": {"system": "Streptococcus pyogenes", "experiment": "In vitro antimicrobial activity against Streptococcus pyogenes C203", "format": "functional"}, "Rattus norvegicus [7]": {"system": "Rattus norvegicus", "experiment": "Peripheral plasma levels in rats after oral administration of 100 mg/kg dose for 0.25 hr", "format": "functional, organism-based", "set-up": "dose 100 mg/kg", "outline": "as §1"}, "Rattus norvegicus [8]": {"system": "Rattus norvegicus", "experiment": "Peripheral plasma levels in rats after oral administration of 100 mg/kg dose for 1 hr", "format": "functional, organism-based", "set-up": "dose 100 mg/kg", "outline": "as §1"}}}
{"smiles": "CC[C@H]1OC(=O)C[C@@H](O)[C@H](C)[C@@H](O[C@@H]2O[C@H](C)[C@@H](O)[C@H](N(C)C)[C@H]2O)[C@@H](CCSc2ccccc2)C[C@@H](C)C(=O)/C=C/C(C)=C/[C@@H]1CO[C@@H]1O[C@H](C)[C@@H](O)[C@@H](OC)[C@H]1OC", "values": [{"measurement": "Concentration", "setting": "Rattus norvegicus [1]", "result": 2.9, "unit": "µg/mL"}, {"measurement": "MIC", "setting": "Enterococcus faecium", "result": 8, "unit": "µg/mL"}, {"measurement": "Concentration", "setting": "Rattus norvegicus [2]", "result": 4.2, "unit": "µg/mL"}, {"measurement": "MIC", "setting": "Staphylococcus aureus", "result": 0.25, "unit": "µg/mL"}, {"measurement": "Concentration", "setting": "Rattus norvegicus [3]", "result": 1.3, "unit": "µg/mL"}, {"measurement": "ED50", "setting": "Streptococcus pyogenes [4]", "result": 10, "unit": "mg/kg"}, {"measurement": "MIC", "setting": "[5]", "result": 0.25, "unit": "µg/mL"}, {"measurement": "MIC", "setting": "Streptococcus pneumoniae", "result": 2, "unit": "µg/mL"}, {"measurement": "MIC", "setting": "Streptococcus pyogenes [6]", "result": 0.25, "unit": "µg/mL"}, {"measurement": "Concentration", "setting": "Rattus norvegicus [7]", "result": 0.5, "unit": "µg/mL"}, {"measurement": "Concentration", "setting": "Rattus norvegicus [8]", "result": 2.5, "unit": "µg/mL"}]}
